# According to ChEMBL document CHEMBL1129527, “Synthesis, chromatographic resolution, and anti-human immunodeficiency virus activity of (+/-)-calanolide A and its enantiomers” (J Med Chem, 1996):
# What was measured:
# CCRF-CEM = experiment: Anti-HIV activity against HIV-I RFII strain in CEM cell line; assay type: functional, cell-based; settings: Homo sapiens
# Method in brief: (§1)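 CEM-SS cells in RPMI 1640 with 10% heat-inactivated FCS, infected at ~0.12 TCID50/cell for 4 h at 37 °C, washed, and seeded at 10^4 cells/mL. Drug dilutions from DMSO went up to 100 µg/mL, in triplicate on infected wells and duplicate on uninfected wells. MTT viability was measured after 6 days.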
# Nucleic Acid [1] = experiment: Inhibitory activity against DNA polymerase alpha; IA=inactive; assay type: nucleic-acid assay
# Method in brief: (§2)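 Polymerase α or β (0.5 unit) in Tris·HCl with 5 mM KCl, 10 mM MgCl2, 1.5 mM DTT, BSA, and 12% glycerol. Template was 41 µM activated calf thymus DNA, with 80 µM each dATP, dCTP, dGTP and ATP, plus [3H]TTP. Compound was added in DMSO, duplicate wells, 37 °C. Incorporation was counted by scintillation. IC50 came from 10-point half-log dose–response curves.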
# Nucleic Acid [2] = experiment: Inhibitory activity against DNA polymerase beta; assay type: nucleic-acid assay; method in brief: as §2
# MT2 [3] = experiment: Anti-HIV activity against HIV-I A17 strain in MT2 cell line; assay type: functional, cell-based; settings: Homo sapiens
# Method in brief: (§3)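 MT-2 cells in RPMI 1640 with 10% heat-inactivated FCS and 25 mM HEPES, infected at MOI ~0.03 TCID50/cell for 4 h at 37 °C, then washed. Seeded at 10^4 cells/mL. Compounds were diluted from DMSO to a top concentration of 100 µg/mL (≤0.25% DMSO), in triplicate with infected cells and duplicate with uninfected cells. MTT viability was read at day 7. EC50 protects against virus-induced killing; IC50 is cytotoxicity.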
# MT2 [4] = experiment: (§4) Anti-HIV activity against HIV-I G910-6 strain in MT2 cell line; assay type: functional, cell-based; settings: Homo sapiens; method in brief: as §3
# MT2 [5] = experiment: (§5) Anti-HIV activity against HIV-I H112-2 strain in MT2 cell line; assay type: functional, cell-based; settings: Homo sapiens; method in brief: as §3
# MT2 [6] = experiment: Anti-HIV activity against HIV-I IIIB strain in MT2 cell line; assay type: functional, cell-based; settings: Homo sapiens; method in brief: as §3
# [7] = target: DNA-directed RNA polymerase subunit beta (Escherichia coli K-12, UniProt P0A8V2); experiment: Inhibitory activity against RNA polymerase; IA=inactive
# DNA-directed RNA polymerase subunit beta, sequence (P0A8V2 whole entry): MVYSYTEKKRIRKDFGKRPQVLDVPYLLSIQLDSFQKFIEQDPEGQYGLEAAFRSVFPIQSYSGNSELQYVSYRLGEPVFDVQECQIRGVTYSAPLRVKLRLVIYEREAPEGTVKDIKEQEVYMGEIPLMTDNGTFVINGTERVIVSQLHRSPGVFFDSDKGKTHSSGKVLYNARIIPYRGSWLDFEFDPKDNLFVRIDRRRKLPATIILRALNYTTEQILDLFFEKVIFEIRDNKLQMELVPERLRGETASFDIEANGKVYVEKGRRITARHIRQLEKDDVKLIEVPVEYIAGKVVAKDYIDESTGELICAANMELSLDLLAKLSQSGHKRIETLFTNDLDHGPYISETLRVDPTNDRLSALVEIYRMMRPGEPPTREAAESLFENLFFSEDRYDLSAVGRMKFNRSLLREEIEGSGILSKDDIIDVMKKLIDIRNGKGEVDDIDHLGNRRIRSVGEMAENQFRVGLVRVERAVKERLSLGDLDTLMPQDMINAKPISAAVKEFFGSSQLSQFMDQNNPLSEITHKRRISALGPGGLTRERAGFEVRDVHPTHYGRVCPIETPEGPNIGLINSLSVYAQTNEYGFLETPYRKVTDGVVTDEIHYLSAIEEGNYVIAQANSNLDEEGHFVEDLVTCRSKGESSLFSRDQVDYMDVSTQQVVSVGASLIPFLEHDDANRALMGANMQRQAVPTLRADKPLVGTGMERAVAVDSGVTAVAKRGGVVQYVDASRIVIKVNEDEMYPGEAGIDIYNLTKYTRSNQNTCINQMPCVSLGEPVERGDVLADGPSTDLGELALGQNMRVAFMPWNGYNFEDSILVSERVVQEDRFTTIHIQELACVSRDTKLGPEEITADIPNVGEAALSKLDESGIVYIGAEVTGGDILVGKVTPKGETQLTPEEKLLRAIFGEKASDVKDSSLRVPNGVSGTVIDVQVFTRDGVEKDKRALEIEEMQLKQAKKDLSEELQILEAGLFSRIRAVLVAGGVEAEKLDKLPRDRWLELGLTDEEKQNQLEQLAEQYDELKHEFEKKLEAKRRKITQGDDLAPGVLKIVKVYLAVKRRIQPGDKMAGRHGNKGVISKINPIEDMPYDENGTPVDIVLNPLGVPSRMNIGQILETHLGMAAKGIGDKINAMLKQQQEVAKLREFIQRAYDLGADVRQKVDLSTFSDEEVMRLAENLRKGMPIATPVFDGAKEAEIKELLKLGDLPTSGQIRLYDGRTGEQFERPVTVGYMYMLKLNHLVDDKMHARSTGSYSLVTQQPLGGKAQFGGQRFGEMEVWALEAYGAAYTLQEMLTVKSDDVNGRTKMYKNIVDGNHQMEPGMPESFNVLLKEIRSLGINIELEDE
# Method in brief: (§6)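 RNA polymerase (0.5 unit) in Tris·HCl with 150 mM KCl, 10 mM MgCl2, 0.1 mM DTT, and BSA. Template was 41 µM native calf thymus DNA, with 80 µM each ATP, CTP and GTP, plus [3H]UTP. Compounds in DMSO were prescreened at 200 µg/mL. […] Percent inhibition = (1 − test/DMSO control) × 100.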
# [8] = target: DNA-directed RNA polymerase subunit beta (Escherichia coli K-12) (UniProt P0A8V2); experiment: Percent inhibition against RNA polymerase at dose 200 ug/mL; method in brief: as §6
# DNA-directed RNA polymerase subunit beta (Escherichia coli K-12), sequence (P0A8V2 whole entry, looked up): as the sequence (P0A8V2 whole entry) above
# [9] = tested on: Avian myeloblastosis virus; experiment: Inhibitory activity against Avian Myeloblastosis Virus Reverse Transcriptase (AMV RT); IA=inactive; assay type: functional
# [10] = tested on: Avian myeloblastosis virus; experiment: Percent inhibition against Avian Myeloblastosis Virus Reverse Transcriptase (AMV RT) at dose 200 ug/mL; assay type: functional
# [11] = tested on: Avian myeloblastosis virus; experiment: Inhibitory activity against Avian Myeloblastosis Virus Reverse Transcriptase (AMV RT); inactive; assay type: functional
# MT2 [12] = experiment: as §4; assay type: functional; settings: Homo sapiens; method in brief: as §3
# MT2 [13] = experiment: as §5; assay type: functional; settings: Homo sapiens; method in brief: as §3
# [14] = Therapeutic index is the ratio between IC50/EC50 of HIV-I RFII strain in CEM cell line; assay type: cell-based, CCRF-CEM; settings: human, CEM cells infected with HIV-1 RFII strain; read-out: TI; method in brief: as §1
# [15] = Therapeutic index is the ratio between IC50/EC50 of HIV-I A17 strain in MT2 cell line; assay type: cell-based; settings: human, MT2 cells infected with HIV-1 A17 strain; read-out: TI; method in brief: as §3
# [16] = Therapeutic index is the ratio between IC50/EC50 of HIV-I G910-6 strain in MT2 cell line; assay type: cell-based; settings: human, MT2 cells infected with HIV-1 G910-6 strain; read-out: TI; method in brief: as §3
# [17] = Therapeutic index is the ratio between IC50/EC50 of HIV-I H112-2 strain in MT2 cell line; assay type: cell-based; settings: human, MT2 cells infected with HIV-1 H112-2 strain; read-out: TI; method in brief: as §3
# [18] = Therapeutic index is the ratio between IC50/EC50 of HIV-I IIIB strain in MT2 cell line; assay type: cell-based; settings: human, MT2 cells infected with HIV-1 IIIB strain; read-out: TI; method in brief: as §3
Compound,EC50 (CCRF-CEM) [nM],IC50 (Nucleic Acid [1]),IC50 (Nucleic Acid [2]) [nM],EC50 (MT2 [3]) [nM],EC50 (MT2 [4]) [nM],EC50 (MT2 [5]) [nM],EC50 (MT2 [6]) [nM],IC50 [7],inhibition [8] [%],IC50 [9],inhibition at 200 µg/mL [10] [%],IC50 [11],IC25 (MT2 [12]) [nM],IC25 (MT2 [13]) [nM],selectivity ratio [14],selectivity ratio [15],selectivity ratio [16],selectivity ratio [17],selectivity ratio [18]
CCCc1cc(=O)oc2c3c(c4c(c12)OC(C)(C)C=C4)O[C@@H](C)C(C)[C@@H]3O (mixture of isomers),486,Not Active,279000,297,108,135,108,Not Active,27.8,Not Active,13.3,–,–,–,–,–,–,–,–
CCCc1cc(=O)oc2c3c(c4c(c12)OC(C)(C)C=C4)O[C@H](C)[C@@H](C)[C@@H]3O [CALANOLIDE A],267,Not Active,205000,427,27,107,53,Not Active,16,–,20.6,Not Active,–,–,–,–,–,–,–
CCCc1cc(=O)oc2c3c(c4c(c12)OC(C)(C)C=C4)O[C@@H](C)[C@H](C)[C@@H]3O [COSTATOLIDE],–,Not Active,214000,–,–,–,–,Not Active,12.1,Not Active,16.8,–,3970,4050,–,–,–,–,–
Nc1ccn([C@H]2CC[C@@H](CO)O2)c(=O)n1 [ZALCITABINE],189,–,–,331,994,1560,900,–,–,–,–,–,–,–,250,408,213,166,93
Cc1cn([C@H]2C[C@H](N=[N+]=[N-])[C@@H](CO)O2)c(=O)[nH]c1=O [ZIDOVUDINE],23,–,–,14,–,37,29,–,–,–,–,–,–,–,13100,5960,–,3240,1780
